High-throughput results deposited in PubChem by several laboratories.
Most compounds without a hit are left out; they make up all but 4.3% or so of the library.
STAT1 activator: increases IFN-gamma driven STAT1 reporter signal; activation (% of control), % at 5.5 µM; 2.6% of 200,000 active; AID 932; NIH 3T3 STAT1-luciferase reporter, luminescence; 100% = IFN-gamma alone, no compound;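 active means activation above the screen-wide mean activation plus 3 SD, cut at about 130% in these data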;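 further: raw ratio to IFN-gamma control signal so 100% means no change and 0% no light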
FLuc inh counter: counter-screen for luciferase assay inhibitors: firefly luciferase inhibition. P08659. inhibition, % at 10 µM. ATPLite firefly luciferase biochemical luminescence, 10 min. AID 1006. 1.5% of 200,000 active;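 active means inhibition above about 50% when tested at 10 µM, limit read from the data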
Target sequence (P08659 whole entry, looked up): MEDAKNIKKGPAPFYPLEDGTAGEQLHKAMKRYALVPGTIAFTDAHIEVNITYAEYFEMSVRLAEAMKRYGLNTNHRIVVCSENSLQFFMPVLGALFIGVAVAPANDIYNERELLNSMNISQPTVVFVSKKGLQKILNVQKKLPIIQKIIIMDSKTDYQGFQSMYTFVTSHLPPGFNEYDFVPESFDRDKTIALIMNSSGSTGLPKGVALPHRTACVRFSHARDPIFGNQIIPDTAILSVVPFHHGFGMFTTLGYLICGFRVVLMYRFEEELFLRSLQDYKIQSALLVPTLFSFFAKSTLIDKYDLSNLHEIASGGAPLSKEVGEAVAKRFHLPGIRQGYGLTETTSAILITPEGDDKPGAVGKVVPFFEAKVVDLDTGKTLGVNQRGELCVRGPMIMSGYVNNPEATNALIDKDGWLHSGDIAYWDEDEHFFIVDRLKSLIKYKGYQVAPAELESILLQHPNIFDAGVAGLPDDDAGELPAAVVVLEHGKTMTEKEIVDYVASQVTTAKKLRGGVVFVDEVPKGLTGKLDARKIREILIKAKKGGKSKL
SDO1 yeast rescue: compounds rescuing growth of sdo1-depleted yeast, bone marrow failure model; z-score at 10 µM; 0.21% of 140,000 active; AID 817; S. cerevisiae sdo1-depleted JHY4D growth rescue, OD600 30 h; hits give high values; pdr5 snq2 efflux-pump mutant strain;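 active means z-score above 3 at both the 24 hr and the 30 hr optical density reads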;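 further: z-score against mean and SD of all compound wells on the same plate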
FLuc stim CS: firefly luciferase counter-screen for stimulation assays. ATPlite luciferase biochemical, luminescence, 10 min; 0 = ATP-free wells, 1 = DMSO control. activation factor at 10 µM. 200,000 tested, under 10 active. AID 1027;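 active means luciferase activation factor, scaled between plate controls, of at least 2 with compound at 10 µM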
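System: cell-free luciferase reagent; medium: PBS as buffer for the ATP substrate; doses: test compounds dosed from 2 mM stocks in 100% DMSO; incubation: 10 min, room temperature; measured by: luminescence from luciferase reaction; read-out: luciferase activation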
NF-kB expr up: raises NF-kB expression in human neuronal cells. 1.6% of 190,000 active. fold change at 12.5 µM. NF-kB reporter expression; hits give high values; in the data active means fold change above about 3.3
APP 5'UTR act: activates APP 5'UTR luciferase reporter. SH-SY5Y APP 5'UTR luciferase reporter, luminescence; zero percent = DMSO vehicle wells. activation, % at 2 µM. 1% of 190,000 active;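 active means activation above a set limit, based on mean plus 3 SD of controls, cut at about 140% in these data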
STAT1 activ conf: STAT1 activation, confirmation assay. shares compounds with STAT1 activator. NIH 3T3 STAT1-luciferase reporter, IFN-gamma potentiation, luminescence; 100% = IFN-gamma EC80 alone, no compound. activation (% of control), % at 5.7 µM. 97% of 1,200 active;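 active means activation above a set limit carried over from the earlier primary STAT1 screen, cut at about 140% in these data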;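 further: simple ratio to median IFN-gamma plus DMSO wells so 0% means no light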
NFkB act: activates NF-kappaB, counter-screen to STAT1 activators; shares compounds with STAT1 activator; HEK293T NF-kB luciferase reporter, TNF-alpha stimulated, luminescence; 100% = TNF-alpha with vehicle only; activation (% of control), % at 5.7 µM; 43% of 1,200 active;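 active means activation above the mean of solvent-only control wells plus 3 SD, set per campaign, cut at about 130% in these data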;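 further: TNF-alpha given at a submaximal dose yielding about 80% of full reporter signal; values are well signal over median control so 100% means no change and 0% no light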
STAT3 act 2: counter-screen for STAT1 activators: human STAT3 activation. AID 1316. 46% of 1,200 active. activation (% of control), % at 5.7 µM. U3A cells STAT3-luciferase reporter, IL-6, luminescence; cells lack STAT1; 100 = IL-6 alone, no compound effect. shares compounds with STAT1 activator;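 active means activation above the solvent-only control well mean plus 3 SD, set per plate batch, cut at about 110% in these data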;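 further: 0% = no luminescence and 100% = median IL-6 plus DMSO wells; higher means more STAT3 reporter activation so hits are non-selective activators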
Starred values were filed as active, the others as inactive; / = no result shown; [ ] = another dose, or the depositor's remark.

SMILES | STAT1 activator | FLuc inh counter | SDO1 yeast rescue | FLuc stim CS | NF-kB expr up | APP 5'UTR act | STAT1 activ conf | NFkB act | STAT3 act 2
CSc1nc2ccc(NC(=O)c3ccc(Cl)s3)cc2s1 | 186.0* | 6.5 | / | 0.9 | 1.47 | 137.7* | 180.6* | 140.3* | 104.2
CCOc1ccccc1-c1nc(-c2ccc(C)nc2OC)no1 | 152.8* | 16.1 | -1.19 | 0.8 | 2.18 | 79.7 | 167.2* | 132.8 | 113.6*
S=c1[nH]nc(Cc2noc3ccccc23)n1-c1ccccc1 | 104.3 | 2.4 | / | 1 | 1.13 | 5.2 | / | / | /
Cc1cc(S(=O)(=O)NCCc2ccccc2)c(C)s1 | 101.3 | -3.1 | -0.05 | 1 | 1.08 | -2.2 | / | / | /
Nc1nc(-c2ccc3ccccc3c2)cs1 | 169.0* | 44.2 | / | 0.6 | 6.3* | 71.6 | 195.0* | 134.3* | 107.2
COc1ccc(NC(=O)c2cn(-c3ccccc3)nc2-c2cc3ccccc3o2)cc1 | 107.4 | -2.0 | -0.42 | 1 | 0.82 | 31.3 | / | / | /
COc1ccc(-c2[nH]ncc2N=Nc2cc(C)cc(C)c2)cc1 | 103.6 | -3.3 | / | 1 | 1.06 | -2.9 | / | / | /
O=C(O)c1cc(N/N=C/C=C/c2ccccc2)ccc1Cl | 158.2* | 10.5 | / | 0.9 | 6.08* | 179.0* | 210.2* | 151.9* | 127.1*
CN1c2ccccc2-c2nc3ccccc3n2C1c1cccs1 (configuration not stated) | 108.6 | -7.0 | -1.58 | 1.1 | 1.04 | 12.7 | / | / | /
CN(Cc1cccs1)C(=O)CCc1c[nH]c2ccccc12 | 101.5 | -0.1 | / | 1 | 1.14 | 8.4 | / | / | /
Cc1oc(-c2ccc(-c3ccccc3)cc2)nc1CN(C)C1CCOC1 (configuration not stated) | 165.3* | 25.5 | / | 0.7 | 2.34 | 79.2 | 191.6* | 144.0* | 116.7*
COc1ccc(-n2ncc3c(NC(C)C)ncnc32)cc1 | 151.0* | 77.0* | 0.51 | 0.2 | 3.97* | 150.7* | 246.2* | 109.1 | 95.6
O=C(/C=C/c1ccc([N+](=O)[O-])cc1)NCCc1ccc(F)cc1 | 99.7 | -5.3 | / | 1.1 | 1.05 | -5.9 | / | / | /
COc1ccc(C(=O)Nc2nc3ccccc3s2)cc1OC | 174.1* | 21.3 | / | 0.8 | 3.6* | 138.6* | 227.0* | 154.6* | 113.8*
O=C(/C=C/c1ccccc1)Nc1ccc(N2CCCCC2)cc1 | 150.9* | 15.8 | -0.52 | 0.8 | 1.05 | 84.0 | 168.0* | 125.1 | 104.6
CCOC(=O)C(C(=O)Nc1nc2ccccc2s1)C1CCCCC1 (configuration not stated) | 103.2 | -5.6 | -1.16 | 1.1 | 0.88 | 13.5 | / | / | /
CC1CCCC(NC(=O)Nc2cccs2)C1C (configuration not stated) | 98.9 | -4.8 | -0.85 | 1 | 0.9 | -4.4 | / | / | /
Cc1cc(C(=O)COC(=O)c2cc(Cl)ccc2N)c(C)n1Cc1ccco1 | 156.4* | 33.7 | -0.97 | 0.7 | 2.05 | 170.6* | 185.0* | 128.0 | 114.8*
Cc1cc(S(=O)(=O)Nc2ccc(N(C)C)cc2)c(C)s1 | 95.9 | -4.8 | 0.33 | 1 | 0.72 | -8.9 | / | / | /
O=C(NNC(=O)c1ccccc1O)c1ccco1 | 102.7 | 44.3 | / | 0.6 | 1.54 | 40.3 | / | / | /
Oc1ccccc1CNn1cnnc1 | 91.4 | -3.4 | 0.47 | 1 | 1.03 | -1.9 | / | / | /
CCCc1nn(C)c(C(=O)Nc2ccccc2)c1Cl | 170.4* | 22.4 | 0 | 0.8 | 0.6 | 155.9* | 199.3* | 132.4 | 105.2
O=C(Nc1ccc(CN2CCCCC2)cc1)Nc1ccccc1Cl | 115.2 | 3.6 | / | 1 | 1.78 | 41.6 | / | / | /
N#C/C(=C\c1ccco1)C(=O)NCC1CCCO1 (configuration not stated) | 98.8 | -1.8 | 0.07 | 1 | 1.86 | -3.8 | / | / | /
COc1ccc(-c2ccc3ccccc3n2)cc1OC | 170.2* | 15.2 | / | 0.8 | 3.3* | 142.9* | 194.6* | 135.6* | 111.2*
SMILES | STAT1 activator | FLuc inh counter | SDO1 yeast rescue | FLuc stim CS | NF-kB expr up | APP 5'UTR act | STAT1 activ conf | NFkB act | STAT3 act 2
O=C(Nc1nc2ccccc2s1)c1ccc(Cl)s1 | 155.5* | 32.2 | 0.26 | 0.7 | 4.75* | 155.6* | 230.6* | 141.1* | 108.8
Cc1nc2ccc(S(=O)(=O)N(C)CC(=O)Nc3ccccc3F)cc2s1 | 93.2 | -5.7 | / | 1.1 | 0.99 | 4.1 | / | / | /
CCOc1cccc2cc(-c3csc(NC(=O)CCC(=O)NCCCN4CCC(C)CC4)n3)c(=O)oc12 | 152.0* | 8.4 | / | 0.9 | 5.51* | 176.0* | 157.0* | 126.2 | 123.6*
CC(=O)NC(=S)Nc1sc2c(c1C#N)CCCCC2 | 166.6* | 72.2* | -1.9 | 0.3 | 1.71 | 61.8 | 186.4* | 104.7 | 90.3
CCc1cccc2c(C(=S)N3CCOCC3)c[nH]c12 | 99.0 | -5.0 | / | 1.1 | 0.98 | -1.9 | / | / | /
O=C(CCCc1ccccc1)N1CCc2ccccc21 | 180.1* | 51.8* | -0.61 | 0.5 | 7.68* | 70.1 | 221.3* | 136.6* | 115.4*
COc1ccccc1Nc1nc(-c2cccs2)cs1 | 170.8* | 6.3 | -2.33 | 0.9 | 5.67* | 28.3 | 202.8* | 143.3* | 164.6*
COC(=O)c1sc(NC(=O)c2cc3c(s2)CCCC3)nc1C | 155.0* | 29.1 | -0.86 | 0.7 | 5.7* | 89.3 | 201.5* | 127.4 | 111.1*
CCN(Cc1ccccc1)c1ccc(/C=C(\C#N)c2ccccn2)cc1 | 167.3* | 21.3 | -0.03 | 0.8 | 1.92 | 117.3 | 196.7* | 142.9* | 113.4*
CCC(C)(C)C(=O)Nc1cccc(Cl)c1C | 92.4 | -7.7 | / | 1.1 | 1.81 | 7.3 | / | / | /
Cc1ccnc(NC(=S)NC(=O)c2cccs2)c1 | 237.4* | 87.2* | -0.11 | 0.1 | 3.67* | 130.1 | 262.6* | 166.0* | 132.4*
Cc1cc(C(=O)Nc2sc3c(c2C#N)CCCCC3)cs1 | 176.5* | 48.6 | -1.2 | 0.5 | 4.24* | 158.8* | 254.5* | 145.6* | 111.1*
Cc1ccsc1/C=N/NC(=O)c1sccc1C | 153.3* | 27.7 | -0.2 | 0.7 | 3.21 | 135.9* | 173.4* | 129.6 | 111.7*
